Measurements reported in ChEMBL document CHEMBL4052653, “Discovery of Novel and Potent Stearoyl Coenzyme A Desaturase 1 (SCD1) Inhibitors as Anticancer Agents” (Bioorg Med Chem, 2017).
pIC50: −log10 of the molar value. Active and inactive are the calls of the source. The calls are words filed in the database; no cut-off is given here.

Columns and labels:
[1] = AUC in po dosed mouse administered as cassette dose; type: ADME, organism-based; details: in vivo
In short: (§1)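 Mouse cassette-dosing PK: 0.1 mg/kg iv and 1 mg/kg po. Total clearance given in […]. AUC (ng·h/mL) and MRT (h) taken after the oral dose.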

[2] = Mean residence time in po dosed mouse administered as cassette dose; type: ADME, organism-based; details: in vivo; in short: as §1
[3] = Fraction unbound in mouse plasma; type: ADME, cell-free
[4] = system: HCT-116; experiment: Growth inhibition of human HCT116 cells after 72 hrs by CellTiter-Glo luminescence assay; type: functional; details: HCT-116, 72 h
In short: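 HCT116 cells seeded at 9 × 10^2 cells/well and cultured 24 h. Compounds diluted in growth medium to final concentrations and added. Proliferation read by CellTiter-Glo luminescence after 72 h.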

[5] = biological target: T1, Stearoyl-CoA desaturase (Homo sapiens, UniProt O00767); experiment: Displacement of (5-(6-(10H-spiro(1-benzofuran-3,30-pyrrolidin)-10-yl)pyridazin-3-yl)-1,2,4-oxadiazol-3-yl)[3H2]methanol from SCD1 in human liver microsomes after 120 mins TopCount liquid scintillation counting method
T1 sequence (O00767 whole entry): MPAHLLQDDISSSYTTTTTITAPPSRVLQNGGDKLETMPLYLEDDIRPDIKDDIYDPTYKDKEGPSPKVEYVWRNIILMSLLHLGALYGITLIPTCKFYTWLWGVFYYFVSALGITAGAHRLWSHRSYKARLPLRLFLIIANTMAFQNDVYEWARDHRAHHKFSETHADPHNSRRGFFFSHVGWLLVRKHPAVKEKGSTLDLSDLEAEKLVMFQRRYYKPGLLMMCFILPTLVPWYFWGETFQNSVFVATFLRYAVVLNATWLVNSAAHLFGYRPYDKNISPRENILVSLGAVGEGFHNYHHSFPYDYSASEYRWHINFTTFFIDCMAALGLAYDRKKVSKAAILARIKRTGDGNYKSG
In short: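 Human SCD1 liver microsomes incubated 120 min with 3.0 nM [3H]-ligand and test compound over a range of concentrations. Bound ligand collected on PEI-pretreated GF/B filters, washed five times, counted by scintillation. Controls: DMSO (100%) and 10 µM unlabeled reference ligand (0%). IC50 from a three-parameter logistic fit.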

[6] = Stability in mouse liver microsomes; type: ADME, microsome; details: read-out: Stability
[7] = Total clearance in mouse at 0.1 mg/kg, iv or 1 mg/kg, po administered as cassette dose; type: ADME, organism-based; details: in vivo; in short: as §1
[8] = system: Mus musculus; experiment: Toxicity in athymic BALB/cA Jc1-nu/nu mouse at 1 mg/kg, po bid administered for 28 days; type: organism-based; details: in vivo, 672 h
[9] = Stability in human liver microsomes; type: ADME, microsome; details: read-out: Stability
[10] = system: 786-0; experiment: Antitumor activity against human 786-O cells xenografted in athymic BALB/cA Jc1-nu/nu mouse assessed as tumor growth inhibition at 1 mg/kg, po bid administered for 28 days measured twice per week; type: functional
In short: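 Female BALB/c nu/nu mice, 7 weeks old, inoculated subcutaneously in the flank with 3.0 × 10^6 786-O cells (1:1 with Matrigel). Randomized at mean tumor volume of about 130 mm3, n = 8/group. Dosed orally at 1 mg/kg bid, or with 0.5% methylcellulose vehicle, for 28 days at 10 mL/kg. Calipers used twice weekly, volume = W²×L/2. T/C taken at Day 28; Student's t-test.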

[11] = system: Mus musculus; experiment: In-vivo inhibition of SCD1 in athymic nude mouse xenografted with human HCT116 cells assessed as decrease in desaturation index of phosphatidylcholine at 0.3 to 30 mg/kg, po bid measured after 16 hrs by LC/MS analysis; type: functional, organism-based
In short: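 Nude mice bearing HCT116 xenografts of about 200 mm3, randomized. Oral dosing at 0.3, 3 and 30 mg/kg bid in 0.5% methylcellulose. Tumors collected 16 h after two doses and homogenized in isopropanol. Lipids analyzed by LC/Orbitrap MS. DI taken as the ratio PC C36:3/PC C36:0. Statistics by Williams' test.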

[12] = Mean residence time in mouse at 1 mg/kg, po administered as cassette dose; type: ADME, organism-based; details: in vivo; in short: as §1
[13] = system: Mus musculus; experiment: AUC in mouse at 1 mg/kg, po administered as cassette dose; type: ADME, organism-based; details: in vivo; in short: as §1
[14] = biological target: T1, Stearoyl-CoA desaturase; experiment: Inhibition of SCD1 (unknown origin)

## OCc1nnc(-c2ccc(N3CCC(c4ccc(C(F)(F)F)cc4)(C(F)(F)F)CC3)nn2)s1
[1]
  AUC: 1190 ng·h/mL
[2]
  MRT: 4.1 h
[3]
  fraction unbound: 0.03
[4]
  GI50: 1.1 nM
[5]
  pIC50: 8.60
[6]
  microsomal CLint: 1 µL/min/mg
[7]
  clearance: 15.9 mL/min/kg

## OCc1nnc(-c2ccc(N3CCC(c4ccc(C(F)(F)F)cc4)(C(F)(F)F)CC3)nn2)o1
[1]
  AUC: 3760 ng·h/mL
[2]
  MRT: 4.2 h
[3]
  fraction unbound: 0.07
[4]
  GI50: 2.7 nM
[8]
  Activity: Non-Toxic
[9]
  microsomal CLint: 14 µL/min/mg
[5]
  pIC50: 8.33
[10]
  T/C: 32.8%
[6]
  microsomal CLint: 33 µL/min/mg
[11]
  inhibition: Active
[7]
  clearance: 5.17 mL/min/kg

## N#CC1(c2cccc(Cl)c2)CCN(c2ccc(-c3nc(CO)no3)nn2)CC1
[4]
  GI50: 200 nM
[5]
  pIC50: 7.82

## N#CC1(c2ccc(S(F)(F)(F)(F)F)cc2)CCN(c2ccc(-c3nc(CO)no3)nn2)CC1
[4]
  GI50: 8.4 nM
[9]
  microsomal CLint: 7 µL/min/mg
[5]
  pIC50: 8.02
[6]
  microsomal CLint: 24 µL/min/mg

## OCc1nsc(-c2ccc(N3CCC(c4ccc(C(F)(F)F)cc4)(C(F)(F)F)CC3)nn2)n1
[1]
  AUC: 1820 ng·h/mL
[2]
  MRT: 4.2 h
[3]
  fraction unbound: 0.01
[4]
  GI50: 1.3 nM
[9]
  microsomal CLint: 10 µL/min/mg
[5]
  pIC50: 8.92
[7]
  clearance: 8.23 mL/min/kg

## N#CC1(c2ccc(OC(F)(F)F)cc2)CCN(c2ccc(-c3nc(CO)no3)nn2)CC1
[4]
  GI50: 32 nM
[5]
  pIC50: 7.96
[6]
  microsomal CLint: 35 µL/min/mg

## OCc1noc(-c2ccc(N3CCC4(COc5ccccc54)C3)nn2)n1 (stereo unspecified)
[12]
  MRT: 2.3 h
[13]
  AUC: 299 ng·h/mL
[14]
  pIC50: 8.34

## CC(C)(C)c1ccc(C2(C#N)CCN(c3ccc(-c4nc(CO)no4)nn3)CC2)cc1
[4]
  GI50: 37 nM
[5]
  pIC50: 7.68
[6]
  microsomal CLint: 119 µL/min/mg

## N#CC1(c2ccc(Cl)cc2)CCN(c2ccc(-c3nc(CO)no3)nn2)CC1
[4]
  GI50: 110 nM
[5]
  pIC50: 7.70
[6]
  microsomal CLint: 39 µL/min/mg

## N#CC1(c2ccc(C(F)(F)F)cc2)CCN(c2ccc(-c3nc(CO)no3)nn2)CC1
[4]
  GI50: 39 nM
[9]
  microsomal CLint: 2 µL/min/mg
[5]
  pIC50: 7.57
[6]
  microsomal CLint: 33 µL/min/mg

## COC1(c2ccccc2)CCN(c2ccc(-c3nc(CO)no3)nn2)CC1
[4]
  GI50: 410 nM
[5]
  pIC50: 6.96

## OCc1noc(-c2ccc(N3CCC(c4ccc(C(F)(F)F)cc4)(C(F)(F)F)CC3)nn2)n1
[1]
  AUC: 432 ng·h/mL
[2]
  MRT: 3.2 h
[3]
  fraction unbound: 0.05
[4]
  GI50: 1.3 nM
[9]
  microsomal CLint: 20 µL/min/mg
[5]
  pIC50: 8.64
[6]
  microsomal CLint: 19 µL/min/mg
[7]
  clearance: 15.4 mL/min/kg

## OCc1noc(-c2ccc(N3CCC(c4ccccc4)(C(F)(F)F)CC3)nn2)n1
[4]
  GI50: 39 nM
[5]
  pIC50: 7.42

## N#CC1(c2ccccc2Cl)CCN(c2ccc(-c3nc(CO)no3)nn2)CC1
[4]
  GI50: 240 nM
[5]
  pIC50: 7.10

## N#CC1(c2ccc([N+](=O)[O-])cc2)CCN(c2ccc(-c3nc(CO)no3)nn2)CC1
[4]
  GI50: 170 nM
[9]
  microsomal CLint: 6 µL/min/mg
[5]
  pIC50: 7.00
[6]
  microsomal CLint: 11 µL/min/mg

## OCc1noc(-c2ccc(N3CCC(O)(c4ccccc4)CC3)nn2)n1
[4]
  GI50: > 1000 nM
[5]
  pIC50: 6.89

## N#CC1(c2ccccc2)CCN(c2ccc(-c3nc(CO)no3)nn2)CC1
[4]
  GI50: 530 nM
[5]
  pIC50: 6.72

## NC1(c2ccccc2)CCN(c2ccc(-c3nc(CO)no3)nn2)CC1
[4]
  GI50: 530 nM
[5]
  pIC50: 6.66
